Active and inactive are the calls of the source. No cut-off for these calls is given here.
Assays:
dsDNA [1] = assay: Stabilization of 5'6FAM/3'Dabcyl-labelled double stranded DNA (unknown origin) assessed as change in melting temperature at 0.75 uM by fluorescence assay; type: nucleic-acid assay
Outline: (§1)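 Thermal stabilization of dsDNA or G-quadruplex DNA is measured as ΔTm at 0.75 and 2.5 μM compound.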

dsDNA [2] = assay: Stabilization of 5'6FAM/3'Dabcyl-labelled double stranded DNA (unknown origin) assessed as change in melting temperature at 2.5 uM by fluorescence assay; type: nucleic-acid assay; outline: as §1
Quadruplex DNA [3] = assay: Stabilization of 3'-6FAM/5'-Dabcyl-labelled human telomeric 22 G-quadruplex DNA assessed as change in melting temperature at 0.75 uM by fluorescence assay; type: nucleic-acid assay; outline: as §1
Quadruplex DNA [4] = assay: Stabilization of 3'-6FAM/5'-Dabcyl-labelled human telomeric 22 G-quadruplex DNA assessed as change in melting temperature at 2.5 uM by fluorescence assay; type: nucleic-acid assay; outline: as §1
Histone deacetylase = assay: Inhibition of HDAC in human HeLa nuclear extract using Fluor de Lys as substrate by fluorimetric method; type: protein assay
Histone deacetylase 1 = Histone deacetylase 1 (Homo sapiens, UniProt Q13547); assay: Inhibition of recombinant human C-terminal FLAG-His tagged HDAC1 (1 to 482 residues) expressed in Sf21 insect cells using RHK-K(Ac)-AMC as substrate by fluorescence assay
Histone deacetylase 2 = Histone deacetylase 2 (Homo sapiens, UniProt Q92769); assay: Inhibition of recombinant human C-terminal GST-tagged HDAC2 (1 to 488 residues) expressed in baculovirus infected Sf21 insect cells using RHK-K(Ac)-AMC as substrate measured after 30 mins by fluorescence assay
Histone deacetylase 4 = Histone deacetylase 4 (Homo sapiens, UniProt P56524); assay: Inhibition of recombinant human N-terminal GST-tagged/C-terminal His-tagged HDAC4 (627 to 1084 residues) expressed in baculovirus infected Sf21 insect cells using (Boc-Lys(trifluoroacetyl)-AMC) as substrate by fluorescence assay
[5] = target: T1, Protein deacetylase HDAC6 (Homo sapiens, UniProt Q9UBN7); assay: Inhibition of recombinant human N-terminal GST-tagged HDAC6 (1 to 1215 residues) expressed in baculovirus infected Sf21 insect cells using RHKKAc as substrate by fluorescence assay
T1 sequence (Q9UBN7 whole entry): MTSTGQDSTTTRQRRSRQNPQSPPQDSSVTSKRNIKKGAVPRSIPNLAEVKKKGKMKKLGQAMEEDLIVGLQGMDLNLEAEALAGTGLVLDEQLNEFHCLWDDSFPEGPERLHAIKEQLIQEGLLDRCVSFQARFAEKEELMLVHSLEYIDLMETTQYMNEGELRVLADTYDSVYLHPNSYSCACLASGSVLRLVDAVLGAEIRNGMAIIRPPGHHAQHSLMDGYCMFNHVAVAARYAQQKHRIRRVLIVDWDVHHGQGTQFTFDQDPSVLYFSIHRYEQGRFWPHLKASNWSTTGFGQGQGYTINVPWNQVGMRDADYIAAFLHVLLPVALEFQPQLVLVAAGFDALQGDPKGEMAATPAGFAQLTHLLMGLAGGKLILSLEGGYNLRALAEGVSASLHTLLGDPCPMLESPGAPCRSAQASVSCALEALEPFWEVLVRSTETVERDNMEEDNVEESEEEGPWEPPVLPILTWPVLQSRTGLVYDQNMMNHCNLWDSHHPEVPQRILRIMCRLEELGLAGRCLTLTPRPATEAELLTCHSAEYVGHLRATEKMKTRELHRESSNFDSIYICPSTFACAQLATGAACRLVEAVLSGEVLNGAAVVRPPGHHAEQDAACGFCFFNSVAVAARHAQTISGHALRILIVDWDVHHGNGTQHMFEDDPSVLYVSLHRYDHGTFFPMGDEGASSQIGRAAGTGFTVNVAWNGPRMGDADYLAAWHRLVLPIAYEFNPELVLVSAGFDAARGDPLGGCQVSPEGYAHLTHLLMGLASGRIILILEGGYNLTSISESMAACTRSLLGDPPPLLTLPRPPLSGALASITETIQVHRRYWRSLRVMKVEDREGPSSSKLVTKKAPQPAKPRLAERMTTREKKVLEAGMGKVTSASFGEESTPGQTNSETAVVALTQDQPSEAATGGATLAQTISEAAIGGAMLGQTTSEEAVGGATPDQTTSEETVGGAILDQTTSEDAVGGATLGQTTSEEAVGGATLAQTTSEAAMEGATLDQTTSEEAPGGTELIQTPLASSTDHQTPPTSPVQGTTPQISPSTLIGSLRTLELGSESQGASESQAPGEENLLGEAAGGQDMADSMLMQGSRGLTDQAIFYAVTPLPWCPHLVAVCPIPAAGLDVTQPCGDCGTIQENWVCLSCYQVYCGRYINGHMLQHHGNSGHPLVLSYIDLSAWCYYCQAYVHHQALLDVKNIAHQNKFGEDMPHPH

[6] = target: T2, Histone deacetylase (Homo sapiens) (UniProt Q13547+O15379+Q9UBN7+Q92769+Q9UQL6+Q8WUI4+Q9BY41+Q96DB2+P56524+Q9UKV0+Q969S8); assay: Inhibition of HDAC in human A549 cells assessed as increase in acetylated H3 level at 5 uM after 24 hrs by Western blot analysis relative to control; type: cell-based
Outline: (§2)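 A549 cells are treated 24 h at 5 μM. Global histone H3 and H4 lysine acetylation is detected by Western blotting.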

[7] = target: T2, Histone deacetylase (Homo sapiens); assay: Inhibition of HDAC in human A549 cells assessed as increase in acetylated H4 level at 5 uM after 24 hrs by Western blot analysis relative to control; type: cell-based; outline: as §2
U-87 MG = assay: Growth inhibition of human U87 cells after 48 hrs by alamar blue assay; type: functional, U-87MG ATCC
Outline: (§3)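 Growth inhibition in U87, HCT116 and A549 cells at 0.2, 1 and 5 μM. GI50 is derived from the inhibitory dose–response curve.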

HCT-116 [8] = assay: Growth inhibition of human HCT116 cells after 48 hrs by alamar blue assay; type: functional; details: for GI50: HCT-116, 48 h; outline: as §3
A549 [9] = assay: Growth inhibition of human A549 cells after 48 hrs by alamar blue assay; type: functional; details: for GI50: A549, 48 h; outline: as §3
HCT-116 [10] = assay: Inhibition of epithelial-mesenchymal transition in human HCT116 cells assessed as upregulation of CDH1 expression at 5 uM after 48 hrs by SYBR-green dye based RT-PCR analysis relative to control; type: functional
Outline: (§4)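 HCT116 and A549 cells are treated 48 h with 5 μM. CDH1 and VIM expression is measured against untreated control. Data are mean ± SEM of four independent experiments.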

A549 [11] = assay: Inhibition of epithelial-mesenchymal transition in human A549 cells assessed as upregulation of CDH1 expression at 5 uM after 48 hrs by SYBR-green dye based RT-PCR analysis relative to control; type: functional; outline: as §4
HCT-116 [12] = assay: Inhibition of epithelial-mesenchymal transition in human HCT116 cells assessed as down regulation of VIM expression at 5 uM after 48 hrs by SYBR-green dye based RT-PCR analysis relative to control; type: functional; outline: as §4
A549 [13] = assay: Suppression of TGFbeta1-induced cell proliferation in human A549 cells assessed as reduction in cell growth at 5 uM treated for 24 hrs in presence of TGFbeta1 followed by addition of fresh media containing compounds for 24 hrs by alamar blue assay relative to control; type: functional; design: scale not given: the % may be the effect or the level left
Outline: (§5)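 A549 cells stimulated with TGF-β1 get a 48 h-long 5 μM treatment. Percentage growth is evaluated according to NCI screening procedures, as mean value.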

A549 [14] = assay: Inhibition of epithelial-mesenchymal transition in human A549 cells assessed as down regulation of VIM expression at 5 uM after 48 hrs by SYBR-green dye based RT-PCR analysis relative to control; type: functional; outline: as §4
A549 [15] = assay: (§6) Inhibition of TGFbeta1-induced epithelial-mesenchymal transition in human A549 cells assessed as upregulation of CDH1 expression at 5 uM treated for 24 hrs in presence of TGFbeta1 followed by addition of fresh media containing compounds for 24 hrs by SYBR-green dye based RT-PCR analysis relative to control; type: functional
Outline: (§7)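 A549 cells are stimulated with TGF-β1, alone or combined with 5 μM compound. CDH1 and VIM expression is measured and compared with control and with TGF-β1 alone.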

A549 [16] = assay: as §6, with “down regulation” for “upregulation”, “VIM” for “CDH1”; type: functional; outline: as §7
A549 [17] = assay: Antimigratory activity against human A549 cells assessed as reduction in cell migration towards wound area at 5 uM measured after 24 hrs by scratch wound-healing assay relative to control; type: functional; design: scale not given: the % may be the effect or the level left
Outline: (§8)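 Scratch wound healing on A549 cells, with or without TGF-β1 stimulation. Repopulation of the wound area is read at 24 h postscratch.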

A549 [18] = assay: Antimigratory activity against TGFbeta1-stimulated human A549 cells assessed as reduction in cell migration towards wound area at 5 uM treated for 24 hrs in presence of TGFbeta1 followed by addition of fresh media containing compounds for 24 hrs by scratch wound-healing assay relative to control; type: functional; outline: as §8
A549 [19] = assay: Suppression of TGFbeta1-induced cell proliferation in human A549 cells at 5 uM treated for 24 hrs in presence of TGFbeta1 followed by addition of fresh media containing compounds for 24 hrs by alamar blue assay relative to control; type: functional; outline: as §5
[20] = target: DNA polymerase I, thermostable (Thermus aquaticus) (UniProt P19821); assay: Inhibition of Thermus aquaticus Taq-polymerase using pBR322 as substrate up to 40 uM by PCR analysis
DNA polymerase I, thermostable (Thermus aquaticus), sequence (P19821 whole entry): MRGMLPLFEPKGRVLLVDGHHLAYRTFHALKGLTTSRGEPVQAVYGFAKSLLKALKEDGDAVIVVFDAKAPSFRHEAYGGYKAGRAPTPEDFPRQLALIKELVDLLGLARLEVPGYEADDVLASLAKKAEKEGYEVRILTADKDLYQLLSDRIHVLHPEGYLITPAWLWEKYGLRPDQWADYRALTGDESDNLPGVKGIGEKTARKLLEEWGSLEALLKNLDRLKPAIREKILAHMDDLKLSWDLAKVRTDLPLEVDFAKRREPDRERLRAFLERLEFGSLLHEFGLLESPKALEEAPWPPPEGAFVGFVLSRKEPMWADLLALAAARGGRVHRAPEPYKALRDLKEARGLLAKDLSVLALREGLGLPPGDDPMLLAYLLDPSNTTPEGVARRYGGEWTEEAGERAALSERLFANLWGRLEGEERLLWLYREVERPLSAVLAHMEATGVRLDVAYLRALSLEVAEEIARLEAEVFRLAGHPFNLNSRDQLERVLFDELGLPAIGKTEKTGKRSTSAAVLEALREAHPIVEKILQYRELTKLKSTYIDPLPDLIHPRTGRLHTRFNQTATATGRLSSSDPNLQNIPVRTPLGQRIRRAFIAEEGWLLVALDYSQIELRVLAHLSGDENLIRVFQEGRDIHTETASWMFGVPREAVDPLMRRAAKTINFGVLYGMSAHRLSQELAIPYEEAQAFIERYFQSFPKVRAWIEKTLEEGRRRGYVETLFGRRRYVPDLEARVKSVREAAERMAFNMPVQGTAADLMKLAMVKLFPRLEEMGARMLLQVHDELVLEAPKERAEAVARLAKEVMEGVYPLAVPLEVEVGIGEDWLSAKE

Histone deacetylase 4, sequence (P56524 whole entry, the tested form may be a part): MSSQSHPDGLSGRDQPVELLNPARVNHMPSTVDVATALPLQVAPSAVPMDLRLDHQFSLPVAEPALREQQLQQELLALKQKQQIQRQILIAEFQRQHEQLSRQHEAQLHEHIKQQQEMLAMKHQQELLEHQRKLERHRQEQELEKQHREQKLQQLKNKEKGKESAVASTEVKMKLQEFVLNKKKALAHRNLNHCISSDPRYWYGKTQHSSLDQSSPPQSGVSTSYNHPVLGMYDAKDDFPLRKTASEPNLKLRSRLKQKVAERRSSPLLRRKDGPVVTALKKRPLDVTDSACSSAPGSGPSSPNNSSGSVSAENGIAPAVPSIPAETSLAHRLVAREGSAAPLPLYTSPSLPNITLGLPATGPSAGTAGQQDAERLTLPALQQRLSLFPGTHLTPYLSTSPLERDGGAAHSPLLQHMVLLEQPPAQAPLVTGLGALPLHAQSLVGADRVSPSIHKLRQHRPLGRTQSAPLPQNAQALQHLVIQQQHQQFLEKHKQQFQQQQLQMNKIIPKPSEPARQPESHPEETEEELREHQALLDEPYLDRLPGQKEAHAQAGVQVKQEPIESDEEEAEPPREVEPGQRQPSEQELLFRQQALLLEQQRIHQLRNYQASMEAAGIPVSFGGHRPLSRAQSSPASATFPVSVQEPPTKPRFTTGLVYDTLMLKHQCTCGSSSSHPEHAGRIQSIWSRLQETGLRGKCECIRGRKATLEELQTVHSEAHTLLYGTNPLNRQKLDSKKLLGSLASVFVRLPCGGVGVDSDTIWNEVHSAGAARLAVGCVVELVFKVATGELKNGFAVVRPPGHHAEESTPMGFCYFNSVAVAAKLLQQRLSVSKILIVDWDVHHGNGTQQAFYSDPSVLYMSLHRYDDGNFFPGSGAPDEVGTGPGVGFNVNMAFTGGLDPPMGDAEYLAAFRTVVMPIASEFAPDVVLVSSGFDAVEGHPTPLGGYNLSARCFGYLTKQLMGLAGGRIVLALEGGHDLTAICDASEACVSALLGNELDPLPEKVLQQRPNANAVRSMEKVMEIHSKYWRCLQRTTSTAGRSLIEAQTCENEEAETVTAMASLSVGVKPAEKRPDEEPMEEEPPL
Histone deacetylase 1, sequence (Q13547 whole entry, the tested form may be a part): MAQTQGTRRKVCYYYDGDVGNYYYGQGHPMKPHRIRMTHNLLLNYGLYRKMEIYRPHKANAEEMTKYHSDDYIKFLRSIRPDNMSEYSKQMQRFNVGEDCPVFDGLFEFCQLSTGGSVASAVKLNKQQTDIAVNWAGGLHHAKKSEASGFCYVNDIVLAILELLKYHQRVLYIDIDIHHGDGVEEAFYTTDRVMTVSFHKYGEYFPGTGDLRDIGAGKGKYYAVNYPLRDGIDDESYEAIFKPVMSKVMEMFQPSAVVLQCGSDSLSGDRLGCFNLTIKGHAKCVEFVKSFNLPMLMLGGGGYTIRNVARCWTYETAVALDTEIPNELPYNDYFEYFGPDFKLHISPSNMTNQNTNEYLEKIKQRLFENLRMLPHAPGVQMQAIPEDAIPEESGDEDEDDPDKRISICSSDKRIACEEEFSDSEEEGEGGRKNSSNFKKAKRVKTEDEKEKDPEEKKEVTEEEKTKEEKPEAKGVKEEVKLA
Histone deacetylase 2, sequence (Q92769 whole entry, the tested form may be a part): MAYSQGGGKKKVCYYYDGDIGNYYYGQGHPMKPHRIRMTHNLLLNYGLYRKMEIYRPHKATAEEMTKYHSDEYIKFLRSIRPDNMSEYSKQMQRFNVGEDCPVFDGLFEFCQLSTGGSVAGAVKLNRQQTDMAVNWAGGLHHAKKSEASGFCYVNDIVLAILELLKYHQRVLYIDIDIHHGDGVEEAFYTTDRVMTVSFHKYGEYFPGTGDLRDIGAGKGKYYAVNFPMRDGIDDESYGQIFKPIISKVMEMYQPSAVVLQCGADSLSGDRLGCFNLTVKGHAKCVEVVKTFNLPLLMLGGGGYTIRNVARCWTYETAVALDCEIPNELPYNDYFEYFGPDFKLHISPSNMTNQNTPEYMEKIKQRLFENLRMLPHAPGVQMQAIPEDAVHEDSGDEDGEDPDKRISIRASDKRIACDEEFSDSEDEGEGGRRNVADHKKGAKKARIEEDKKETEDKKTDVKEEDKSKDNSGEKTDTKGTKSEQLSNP

| SMILES | ΔTm (dsDNA [1]) | ΔTm (dsDNA [2]) | ΔTm (Quadruplex DNA [3]) | ΔTm (Quadruplex DNA [4]) | IC50 (Histone deacetylase) | GI50 (U-87 MG) | GI50 (HCT-116 [8]) | GI50 (A549 [9]) | other results |
| --- | --- | --- | --- | --- | --- | --- | --- | --- | --- |
| CN(C)c1ccc(Nc2c3ccc(NC(=O)CCN4CCCC4)cc3nc3cc(NC(=O)CCN4CCCC4)ccc23)cc1 | 0.5 °C | 5.3 °C | 11 °C | 28.3 °C |  |  |  |  |  |
| Cl.NCCCCNCCCCNCCCN1C(=O)c2ccc3c4c(ccc(c24)C1=O)C(=O)N(CCCCCC(=O)NO)C3=O | 7.5 °C |  | 13.3 °C |  | 0.56 µM | > 5 µM | 3.08 µM | > 5 µM | IC50 (Histone deacetylase 1): 4.12 µM; IC50 (Histone deacetylase 2): 10.8 µM; IC50 (Histone deacetylase 4): 117 µM; IC50 [5]: 0.05 µM; fold change (FC) [6]: 2; fold change (FC) [7]: 2; fold change (FC) (HCT-116 [10]): 1.32; fold change (FC) (A549 [11]): 1.28; fold change (FC) (HCT-116 [12]): 0.44; Activity (A549 [13]): 85%; fold change (FC) (A549 [14]): 0.68; fold change (FC) (A549 [15]): 3.66; fold change (FC) (A549 [16]): 2.61; Activity (A549 [17]): >80%; fold change (FC) (A549 [18]): 1.38; fold change (FC) (A549 [19]): 1.38; inhibition [20]: Active |
| COc1ccccc1CNCCCN1C(=O)c2ccc3c4c(ccc(c24)C1=O)C(=O)N(CCCNCCCCNCCCN)C3=O | 0.6 °C |  | 1.5 °C |  |  | 4.85 µM | 4.39 µM | > 5 µM | inhibition (HCT-116 [10]): inactive; inhibition (A549 [11]): inactive; inhibition (HCT-116 [12]): inactive; inhibition (A549 [14]): inactive |
| Cl.NCCCNCCCCNCCCN1C(=O)c2ccc3c4c(ccc(c24)C1=O)C(=O)N(CCCCCC(=O)NO)C3=O | 3.5 °C | 8.1 °C | 4.5 °C | 10.9 °C | 0.52 µM |  |  |  |  |

Continued, in another order:

| ΔTm (dsDNA [1]) | ΔTm (dsDNA [2]) | ΔTm (Quadruplex DNA [3]) | ΔTm (Quadruplex DNA [4]) | IC50 (Histone deacetylase) | GI50 (U-87 MG) | GI50 (HCT-116 [8]) | GI50 (A549 [9]) | SMILES | other results |
| --- | --- | --- | --- | --- | --- | --- | --- | --- | --- |
| 5 °C |  | 9.9 °C |  | 0.37 µM | > 5 µM | 2.13 µM | > 5 µM | Cl.NCCCNCCCNCCCN1C(=O)c2ccc3c4c(ccc(c24)C1=O)C(=O)N(CCCCCC(=O)NO)C3=O | inhibition [20]: Active |
| 0.1 °C | 0.1 °C | 0.1 °C | 0.1 °C |  |  |  |  | O=C(CCCCCN1C(=O)c2cccc3cccc(c23)C1=O)NO | growth inhibition (GI) (U-87 MG; U-87MG ATCC): Active; growth inhibition (GI) (HCT-116 [8]): Active; growth inhibition (GI) (A549 [9]): Active; inhibition (HCT-116 [10]): inactive; inhibition (A549 [11]): inactive; inhibition (HCT-116 [12]): inactive; inhibition (A549 [14]): inactive |
| 2 °C | 3.4 °C | 4.4 °C | 7.8 °C | 0.55 µM |  |  |  | Cl.NCCCNCCNCCCN1C(=O)c2ccc3c4c(ccc(c24)C1=O)C(=O)N(CCCCCC(=O)NO)C3=O |  |
| 1 °C |  | 2.4 °C |  | 0.41 µM |  |  |  | Cl.NCCCNCCCN1C(=O)c2ccc3c4c(ccc(c24)C1=O)C(=O)N(CCCCCC(=O)NO)C3=O |  |
